Reference: ChEMBL document CHEMBL4706672 (J Med Chem, 2021)
Calls of active or inactive are those of the source. The rule behind the calls is not given here.

How the values were obtained:
[1] = molecular target: Protein cereblon/Melanoma-associated antigen D1 (Homo sapiens) (UniProt Q96SW2+Q9Y5V3); experiment: Protac activity at CRBN/MAGED1 in human BxPC-3 cells assessed as MAGED1 degradation incubated for 16 hrs by proteomic analysis; type: cell-based
Outline: (§1)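 TMT 10plex proteomics. […] Samples (75 μg) were reduced with DTT, alkylated with 2-chloroacetamide, acetone-precipitated, trypsin-digested overnight at 37 °C and TMT-labeled for LC-MS/MS relative quantitation.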

[2] = molecular target: T1, Protein cereblon/E3 ubiquitin-protein ligase ZFP91 (Homo sapiens, UniProt Q96SW2+Q96JP5); experiment: Protac activity at CRBN/ZFP91 in human BxPC-3 cells assessed as ZF91 protein degradation at 1 uM incubated for 16 hrs in presence of proteasome inhibitor carfilzomib by western blot analysis; type: cell-based
T1 sequence (Q96JP5 2-570 partner limits assumed): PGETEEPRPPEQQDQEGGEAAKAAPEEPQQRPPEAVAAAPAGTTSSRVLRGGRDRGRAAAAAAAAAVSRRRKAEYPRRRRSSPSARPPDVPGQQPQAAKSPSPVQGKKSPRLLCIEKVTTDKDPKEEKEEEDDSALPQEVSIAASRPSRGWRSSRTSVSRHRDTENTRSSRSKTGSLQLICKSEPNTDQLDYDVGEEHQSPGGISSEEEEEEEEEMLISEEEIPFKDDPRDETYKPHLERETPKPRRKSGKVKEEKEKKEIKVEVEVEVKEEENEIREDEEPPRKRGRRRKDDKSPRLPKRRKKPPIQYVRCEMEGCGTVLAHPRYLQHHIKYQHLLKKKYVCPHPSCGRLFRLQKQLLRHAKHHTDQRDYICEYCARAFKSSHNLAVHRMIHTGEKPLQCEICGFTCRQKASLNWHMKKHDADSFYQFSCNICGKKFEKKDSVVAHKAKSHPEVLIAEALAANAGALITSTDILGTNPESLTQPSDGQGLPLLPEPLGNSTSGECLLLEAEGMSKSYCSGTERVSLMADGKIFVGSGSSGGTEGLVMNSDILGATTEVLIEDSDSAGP
T1 sequence (Q96SW2 whole entry): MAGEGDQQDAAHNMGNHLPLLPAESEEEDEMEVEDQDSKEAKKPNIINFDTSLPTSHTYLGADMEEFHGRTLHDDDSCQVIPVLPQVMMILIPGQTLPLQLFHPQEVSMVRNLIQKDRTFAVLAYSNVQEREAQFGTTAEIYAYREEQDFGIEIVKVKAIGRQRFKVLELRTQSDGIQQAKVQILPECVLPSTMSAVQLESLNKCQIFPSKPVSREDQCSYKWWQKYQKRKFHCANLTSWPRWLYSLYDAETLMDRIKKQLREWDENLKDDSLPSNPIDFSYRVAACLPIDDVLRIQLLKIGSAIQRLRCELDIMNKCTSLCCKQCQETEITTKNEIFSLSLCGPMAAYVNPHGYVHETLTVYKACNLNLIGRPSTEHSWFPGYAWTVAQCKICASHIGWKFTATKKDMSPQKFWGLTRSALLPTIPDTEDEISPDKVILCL
Outline: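 BxPC-3 cells pretreated 1 h with carfilzomib at 1 μM, then exposed 16 h. Lysates blotted for ZFP91 with GAPDH control; bands quantified by densitometry.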

[3] = molecular target: Protein cereblon/G2/mitotic-specific cyclin-B1 (Homo sapiens) (UniProt P14635+Q96SW2); experiment: Protac activity at CRBN/CCNB1 in human BxPC-3 cells assessed as CCNB1 degradation incubated for 16 hrs by proteomic analysis; type: cell-based; outline: as §1
[4] = molecular target: Protein cereblon/Signal transducer and activator of transcription 3 (Homo sapiens, UniProt P40763+Q96SW2); experiment: Protac activity at CRBN/STAT3 in human BxPC-3 cells assessed as increase in inhibition of STAT3 protein levels at 2 to 3 uM incubated for 16 hrs in presence of protein synthesis inhibitor cycloheximide by western blot analysis; type: cell-based; conditions: dose 2-3 µM
Outline: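 BxPC-3 cells pretreated 1 h with cycloheximide, then test agent for 16 h. Lysates immunoblotted for STAT3 and NQO1 against GAPDH, fluorescent imaging.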

[5] = molecular target: T1, Protein cereblon/E3 ubiquitin-protein ligase ZFP91; experiment: Protac activity at CRBN/ZFP91 in human BxPC-3 cells assessed as ZFP91 degradation incubated for 16 hrs by proteomic analysis; type: cell-based
Outline: (§2)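 BxPC-3 cells exposed 16 h in triplicate (control, PROTAC) or duplicate (other arms); lysed in RIPA at 4 °C, 75 μg protein per sample. Reduced with DTT (1 h, 55 °C), alkylated with 2-chloroacetamide, acetone-precipitated, trypsin-digested overnight at 37 °C, TMT 10plex labelled, relative quantitation by LC-tandem MS.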

[6] = molecular target: Protein cereblon/DNA polymerase delta subunit 4 (Homo sapiens) (UniProt Q9HCU8+Q96SW2); experiment: Protac activity at CRBN/POLD4 in human BxPC-3 cells assessed as POLD4 degradation incubated for 16 hrs by proteomic analysis; type: cell-based; outline: as §1
Protein cereblon/DNA polymerase delta subunit 4 (Homo sapiens), sequence (Q96SW2 whole entry, looked up): as the sequence (Q96SW2 whole entry) above
Protein cereblon/DNA polymerase delta subunit 4 (Homo sapiens), sequence (Q9HCU8 whole entry, looked up): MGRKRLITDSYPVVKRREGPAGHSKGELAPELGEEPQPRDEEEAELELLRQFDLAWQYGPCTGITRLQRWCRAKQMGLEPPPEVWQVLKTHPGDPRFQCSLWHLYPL

[7] = molecular target: Protein cereblon/Kunitz-type protease inhibitor 1 (Homo sapiens) (UniProt Q96SW2+O43278); experiment: Protac activity at CRBN/SPINT1 in human BxPC-3 cells assessed as SPINT1 degradation incubated for 16 hrs by proteomic analysis; type: cell-based; outline: as §1
BXPC-3 = experiment: Antiproliferative activity against human BxPC-3 cells assessed as reduction in cell viability incubated for 3 days by MTT assay; type: functional, cell-based; conditions: BXPC-3, 72 h
[8] = Upregulation of AP-1 protein levels in human BxPC-3 cells incubated for 16 hrs by proteomic analysis; type: functional; outline: as §2
[9] = molecular target: Protein cereblon/WD repeat- and FYVE domain-containing protein 4 (Homo sapiens) (UniProt Q96SW2+Q6ZS81); experiment: Protac activity at CRBN/WDFY4 in human BxPC-3 cells assessed as WDFY4 degradation incubated for 16 hrs by proteomic analysis; type: cell-based; outline: as §2
Protein cereblon/WD repeat- and FYVE domain-containing protein 4 (Homo sapiens), sequence (Q6ZS81 whole entry, looked up, the tested form may be a part): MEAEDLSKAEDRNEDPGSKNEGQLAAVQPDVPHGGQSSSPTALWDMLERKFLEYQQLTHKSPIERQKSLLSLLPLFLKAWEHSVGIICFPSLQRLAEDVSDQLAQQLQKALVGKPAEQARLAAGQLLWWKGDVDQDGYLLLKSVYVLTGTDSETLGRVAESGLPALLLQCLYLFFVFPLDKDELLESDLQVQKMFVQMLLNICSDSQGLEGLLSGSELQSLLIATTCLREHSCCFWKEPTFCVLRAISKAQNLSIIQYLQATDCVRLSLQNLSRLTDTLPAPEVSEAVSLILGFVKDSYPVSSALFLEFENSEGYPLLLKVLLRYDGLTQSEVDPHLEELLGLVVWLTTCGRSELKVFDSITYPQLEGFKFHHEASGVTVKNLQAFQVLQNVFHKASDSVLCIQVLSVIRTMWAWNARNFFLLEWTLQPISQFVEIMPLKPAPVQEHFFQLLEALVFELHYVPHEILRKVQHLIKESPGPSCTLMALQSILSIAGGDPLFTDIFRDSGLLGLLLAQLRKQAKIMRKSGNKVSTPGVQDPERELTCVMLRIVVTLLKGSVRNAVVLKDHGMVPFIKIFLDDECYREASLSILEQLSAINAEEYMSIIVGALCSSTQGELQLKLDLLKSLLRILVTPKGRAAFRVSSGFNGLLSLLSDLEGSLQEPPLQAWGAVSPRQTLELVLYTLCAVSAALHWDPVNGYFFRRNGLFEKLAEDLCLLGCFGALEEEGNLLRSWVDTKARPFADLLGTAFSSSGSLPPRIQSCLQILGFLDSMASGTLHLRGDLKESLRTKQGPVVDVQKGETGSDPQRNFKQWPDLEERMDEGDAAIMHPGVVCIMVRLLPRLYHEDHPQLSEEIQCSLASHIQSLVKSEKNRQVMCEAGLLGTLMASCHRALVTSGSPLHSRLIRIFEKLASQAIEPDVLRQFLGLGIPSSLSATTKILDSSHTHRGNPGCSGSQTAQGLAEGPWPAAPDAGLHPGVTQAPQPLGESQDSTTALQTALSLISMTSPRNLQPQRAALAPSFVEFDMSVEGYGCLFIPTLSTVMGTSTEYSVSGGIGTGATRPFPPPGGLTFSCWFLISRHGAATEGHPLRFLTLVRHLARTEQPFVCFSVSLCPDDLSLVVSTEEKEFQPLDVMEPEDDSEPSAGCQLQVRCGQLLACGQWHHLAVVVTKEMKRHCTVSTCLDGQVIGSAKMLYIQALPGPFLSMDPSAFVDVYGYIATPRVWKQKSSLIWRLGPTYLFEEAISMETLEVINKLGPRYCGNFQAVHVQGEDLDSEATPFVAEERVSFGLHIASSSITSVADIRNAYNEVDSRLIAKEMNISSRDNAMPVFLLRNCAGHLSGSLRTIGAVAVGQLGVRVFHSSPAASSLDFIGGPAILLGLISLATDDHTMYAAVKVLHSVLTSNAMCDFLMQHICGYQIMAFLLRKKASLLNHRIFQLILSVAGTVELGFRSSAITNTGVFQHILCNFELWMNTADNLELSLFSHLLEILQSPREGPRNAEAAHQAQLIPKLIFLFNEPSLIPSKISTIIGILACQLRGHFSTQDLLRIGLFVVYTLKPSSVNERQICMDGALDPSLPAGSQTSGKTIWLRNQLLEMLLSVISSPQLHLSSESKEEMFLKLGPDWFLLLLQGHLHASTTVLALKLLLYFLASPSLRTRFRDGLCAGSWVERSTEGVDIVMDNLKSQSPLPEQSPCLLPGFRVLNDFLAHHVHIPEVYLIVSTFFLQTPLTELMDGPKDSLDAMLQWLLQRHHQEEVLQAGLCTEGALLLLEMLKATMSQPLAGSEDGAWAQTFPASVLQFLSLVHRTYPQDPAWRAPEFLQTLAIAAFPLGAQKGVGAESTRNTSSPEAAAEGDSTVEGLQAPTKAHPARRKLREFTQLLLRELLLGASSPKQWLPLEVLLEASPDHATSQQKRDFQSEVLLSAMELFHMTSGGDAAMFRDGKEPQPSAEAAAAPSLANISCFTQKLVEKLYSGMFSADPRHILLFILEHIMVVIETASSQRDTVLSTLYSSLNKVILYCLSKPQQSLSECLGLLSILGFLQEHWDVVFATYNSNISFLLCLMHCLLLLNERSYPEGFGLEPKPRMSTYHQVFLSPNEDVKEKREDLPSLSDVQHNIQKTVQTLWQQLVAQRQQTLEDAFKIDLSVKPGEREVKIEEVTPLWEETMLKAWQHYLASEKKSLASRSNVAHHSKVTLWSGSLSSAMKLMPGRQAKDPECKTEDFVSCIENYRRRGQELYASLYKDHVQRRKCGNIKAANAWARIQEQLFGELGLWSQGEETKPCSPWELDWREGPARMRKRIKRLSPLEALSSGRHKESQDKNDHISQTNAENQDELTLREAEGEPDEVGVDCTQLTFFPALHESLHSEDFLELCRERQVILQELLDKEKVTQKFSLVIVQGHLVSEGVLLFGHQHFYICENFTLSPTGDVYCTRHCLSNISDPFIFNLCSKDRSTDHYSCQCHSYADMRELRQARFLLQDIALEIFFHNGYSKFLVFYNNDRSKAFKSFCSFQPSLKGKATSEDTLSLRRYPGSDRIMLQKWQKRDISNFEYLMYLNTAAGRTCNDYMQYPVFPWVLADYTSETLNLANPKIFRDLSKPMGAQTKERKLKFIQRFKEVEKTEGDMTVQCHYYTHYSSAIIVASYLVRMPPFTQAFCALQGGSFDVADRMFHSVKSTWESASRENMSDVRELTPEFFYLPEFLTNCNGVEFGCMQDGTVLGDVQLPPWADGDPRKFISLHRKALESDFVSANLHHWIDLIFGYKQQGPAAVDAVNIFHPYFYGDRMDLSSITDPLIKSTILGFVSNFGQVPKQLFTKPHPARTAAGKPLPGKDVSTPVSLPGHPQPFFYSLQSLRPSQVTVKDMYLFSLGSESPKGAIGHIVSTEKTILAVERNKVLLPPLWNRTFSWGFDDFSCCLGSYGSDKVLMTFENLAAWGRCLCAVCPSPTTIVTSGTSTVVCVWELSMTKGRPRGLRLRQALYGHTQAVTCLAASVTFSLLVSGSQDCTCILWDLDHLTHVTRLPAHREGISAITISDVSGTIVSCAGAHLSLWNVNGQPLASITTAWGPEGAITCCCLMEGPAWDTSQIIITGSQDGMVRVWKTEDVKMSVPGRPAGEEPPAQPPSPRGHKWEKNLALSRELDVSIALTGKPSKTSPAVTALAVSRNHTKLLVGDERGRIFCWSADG
Protein cereblon/WD repeat- and FYVE domain-containing protein 4 (Homo sapiens), sequence (Q96SW2 whole entry, looked up, the tested form may be a part): as the sequence (Q96SW2 whole entry) above

[10] = molecular target: Protein cereblon/Ubiquitin carboxyl-terminal hydrolase 8 (Homo sapiens) (UniProt P40818+Q96SW2); experiment: Protac activity at CRBN/USP8 in human BxPC-3 cells assessed as USP8 degradation incubated for 16 hrs by proteomic analysis; type: cell-based; outline: as §2
[11] = molecular target: Protein cereblon/Eukaryotic peptide chain release factor GTP-binding subunit ERF3A (Homo sapiens) (UniProt Q96SW2+P15170); experiment: Protac activity at CRBN/GSPT in human BxPC-3 cells assessed as degradation of GSPT at 1 to 3 uM incubated for 16 hrs by western blot analysis; type: cell-based; conditions: dose 1-3 µM
Protein cereblon/Eukaryotic peptide chain release factor GTP-binding subunit ERF3A (Homo sapiens), sequence (P15170 whole entry, looked up): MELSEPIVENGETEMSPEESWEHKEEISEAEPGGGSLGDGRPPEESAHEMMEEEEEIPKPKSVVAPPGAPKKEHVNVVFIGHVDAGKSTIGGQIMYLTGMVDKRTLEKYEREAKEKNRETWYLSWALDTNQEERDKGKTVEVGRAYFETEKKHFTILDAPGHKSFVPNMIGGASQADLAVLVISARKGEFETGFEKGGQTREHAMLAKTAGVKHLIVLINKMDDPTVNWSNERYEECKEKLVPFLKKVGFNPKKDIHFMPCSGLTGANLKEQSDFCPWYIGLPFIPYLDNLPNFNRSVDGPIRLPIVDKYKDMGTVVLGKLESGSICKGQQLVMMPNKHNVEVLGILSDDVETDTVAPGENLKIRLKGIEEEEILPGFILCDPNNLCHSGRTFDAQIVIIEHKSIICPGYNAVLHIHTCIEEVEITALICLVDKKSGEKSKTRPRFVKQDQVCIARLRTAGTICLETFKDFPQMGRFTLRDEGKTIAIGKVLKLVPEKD
Protein cereblon/Eukaryotic peptide chain release factor GTP-binding subunit ERF3A (Homo sapiens), sequence (Q96SW2 whole entry, looked up): as the sequence (Q96SW2 whole entry) above
Outline: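 BxPC-3 cells were treated with compound for 16 h, then lysed and immunoblotted for GSPT (1:1000) alongside GAPDH. Detection used fluorescent secondary antibodies on an Odyssey imager, and bands were quantified by densitometry.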

[12] = molecular target: T1, Protein cereblon/E3 ubiquitin-protein ligase ZFP91; experiment: Protac activity at CRBN/ZFP91 in human BxPC-3 cells assessed as degradation of ZFP91 at 0.5 uM incubated for 16 hrs in presence of napabucasin by western blot analysis; type: cell-based
Outline: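 Whole-cell lysates immunoblotted for ZFP91, GAPDH reference, densitometric quantification.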

[13] = Upregulation of ABCB6 protein levels in human BxPC-3 cells incubated for 16 hrs by proteomic analysis; type: functional; outline: as §2
[14] = Selectivity index, ratio of IC50 for antiproliferative activity against human HEK293 cell by MTT assay to IC50 for inhibition of IL-6 induced STAT3 transcription in human HEK293 cells
Outline: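 HEK-293 cells carrying an SIE-luc2P STAT3 reporter, seeded 10,000/well, stimulated with IL6 at 100 ng/ml for 24 h, then given compound for 24 h; luciferase reagent added and luminescence read after 5 min. A parallel 24 h MTT assay was run in the same cells. Mean ± SD of three independent experiments.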

[15] = molecular target: Protein cereblon/SOSS complex subunit B1 (Homo sapiens) (UniProt Q96SW2+Q9BQ15); experiment: Protac activity at CRBN/NABP2 in human BxPC-3 cells assessed as NABP2 degradation incubated for 16 hrs by proteomic analysis; type: cell-based; outline: as §1
[16] = molecular target: Protein cereblon/Endothelial differentiation-related factor 1 (Homo sapiens) (UniProt Q96SW2+O60869); experiment: Protac activity at CRBN/EDF1 in human BxPC-3 cells assessed as EDF1 degradation incubated for 16 hrs by proteomic analysis; type: cell-based; outline: as §1
[17] = Upregulation of AKR1C2 protein levels in human BxPC-3 cells incubated for 16 hrs by proteomic analysis; type: functional; outline: as §2
[18] = molecular target: Protein cereblon/45 kDa calcium-binding protein (Homo sapiens) (UniProt Q96SW2+Q9BRK5); experiment: Protac activity at CRBN/SDF4 in human BxPC-3 cells assessed as SDF4 degradation incubated for 16 hrs by proteomic analysis; type: cell-based; outline: as §1
[19] = molecular target: Protein cereblon/Procollagen-lysine,2-oxoglutarate 5-dioxygenase 2 (Homo sapiens) (UniProt Q96SW2+O00469); experiment: Protac activity at CRBN/PLOD2 in human BxPC-3 cells assessed as PLOD2 degradation incubated for 16 hrs by proteomic analysis; type: cell-based; outline: as §1
[20] = molecular target: Protein cereblon/Laminin subunit beta-1 (Homo sapiens) (UniProt P07942+Q96SW2); experiment: Protac activity at CRBN/LAMB1 in human BxPC-3 cells assessed as LAMB1 degradation incubated for 16 hrs by proteomic analysis; type: cell-based; outline: as §1
[21] = molecular target: Protein cereblon/SET domain-containing protein 4 (Homo sapiens) (UniProt Q96SW2+Q9NVD3); experiment: Protac activity at CRBN/SETD4 in human BxPC-3 cells assessed as SETD4 degradation incubated for 16 hrs by proteomic analysis; type: cell-based; outline: as §1

log2FC [1]: -0.9
Activity [2]: inactive
log2FC [3]: -0.84
Activity [4]: Active
log2FC [5]: -0.62
log2FC [6]: -0.61
log2FC [7]: -0.85
IC50 (BXPC-3): 800 nM
log2FC [9]: -0.78
log2FC [10]: -0.59
Activity [11]: inactive
Activity [12]: Active
log2FC [15]: -0.78
log2FC [16]: -0.82
log2FC [18]: -0.67
log2FC [19]: -0.63
log2FC [20]: -0.67
log2FC [21]: -0.86
Compound: O=C1CCC(N2C(=O)c3cccc(NCCCCCC4CCN(CCNC(=O)c5cc6c(o5)C(=O)c5ccccc5C6=O)CC4)c3C2=O)C(=O)N1 (configuration not stated)
log2FC [8]: 1.58
log2FC [13]: 0.68
Ratio IC50 [14]: 7
log2FC [17]: 0.6
